PubChem BioAssay
The source made the active and inactive calls.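 Rule for the calls, unless noted: active = membrane potential signal rise above negative control mean plus 3 SD in both duplicates, also active in the earlier TRPC4 screen; inactive = the rest.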

Target: Short transient receptor potential channel 6 (Mus musculus) (UniProt Q61143)
Test: inhibition of mouse TRPC6 channel, confirmation, selectivity assay for TRPC4 inhibitor project, cell-based, HEK293, membrane potential dye, duplicate (AID 434948;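 active = active in primary screen and both duplicates, each dropping signal beyond three positive-control SD with fluorescence still positive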)
Details: HEK293 TRPC6, membrane potential dye fluorescence, at 10 µM, stimulated with maximal-effect acetylcholine; stronger effect = higher value
Outline: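 Test system: TRPC6-expressing HEK293 cells / Probe or stimulus: acetylcholine at maximal (ECmax) concentration, added after compound / Schedule: dye 45 min RT, compound 110 s, agonist read 110 s / Technique: membrane potential dye fluorescence, kinetic read / Read-out basis: control-normalized integrated fluorescence ratio / Repeats: two replicates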

Sequence of Short transient receptor potential channel 6 (Mus musculus) (Q61143 whole entry, looked up): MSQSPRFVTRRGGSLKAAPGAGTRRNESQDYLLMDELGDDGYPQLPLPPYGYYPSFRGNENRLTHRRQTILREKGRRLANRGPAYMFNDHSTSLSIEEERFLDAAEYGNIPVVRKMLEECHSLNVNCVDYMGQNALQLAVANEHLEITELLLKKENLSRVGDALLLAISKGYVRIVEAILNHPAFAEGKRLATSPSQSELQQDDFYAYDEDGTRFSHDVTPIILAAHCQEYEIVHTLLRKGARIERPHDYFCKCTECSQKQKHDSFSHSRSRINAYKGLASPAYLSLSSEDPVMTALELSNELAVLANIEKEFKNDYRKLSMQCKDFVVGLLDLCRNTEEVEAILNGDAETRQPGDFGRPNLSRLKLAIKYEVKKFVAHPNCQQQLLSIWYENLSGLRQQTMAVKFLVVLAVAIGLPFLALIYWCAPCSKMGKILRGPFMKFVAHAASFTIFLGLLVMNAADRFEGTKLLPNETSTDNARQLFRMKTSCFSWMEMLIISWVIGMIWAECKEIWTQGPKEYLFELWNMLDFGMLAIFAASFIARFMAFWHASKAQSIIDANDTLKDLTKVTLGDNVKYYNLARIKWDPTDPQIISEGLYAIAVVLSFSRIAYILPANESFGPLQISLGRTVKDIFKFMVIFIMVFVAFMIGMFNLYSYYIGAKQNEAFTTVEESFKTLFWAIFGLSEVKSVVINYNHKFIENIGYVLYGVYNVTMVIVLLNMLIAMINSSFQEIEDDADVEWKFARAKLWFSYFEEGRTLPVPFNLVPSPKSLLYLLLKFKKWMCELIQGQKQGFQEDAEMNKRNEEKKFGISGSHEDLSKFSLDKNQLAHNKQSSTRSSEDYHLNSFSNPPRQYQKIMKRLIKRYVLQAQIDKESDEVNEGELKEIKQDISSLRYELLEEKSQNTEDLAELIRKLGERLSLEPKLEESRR

outcome, inactive:
NC1=NC2(CCN(Cc3ccccc3)CC2)n2c(nc3ccccc32)N1
COc1ccc(CN2CCC(N(CCc3ccccc3)Cc3ccccc3)CC2)c(OC)c1
CCc1ccc(C(=O)c2cnc3ccc(OC)cc3c2N2CCN(CC)CC2)cc1
S=C(NCCc1cnc[nH]1)NC1CCCC1
O=C(NCc1ccccc1)C1=C[C@H](c2ccccc2)C[C@H](OCc2ccc(CO)cc2)O1
Cc1ccc(OCC(=O)N(C)CCc2ccccn2)cc1
CC(C)(C)C(=O)/C=c1\s/c(=C\c2ccc(-c3ccc([N+](=O)[O-])cc3)o2)c(=O)n1CC(=O)NC(N)=O
NC(=O)C1CCCN(CCc2ccccc2)C1 (stereo not drawn)
Cc1cc2nc3s/c(=C/c4ccc(-c5ccccc5C(=O)O)o4)c(=O)n3c2cc1C
COc1ccc(CNCc2cn(-c3cccc(F)c3)nc2-c2ccc(C)o2)cc1
CN(C)C(CNc1ccc(C(F)(F)F)cn1)c1ccccc1 (stereo not drawn)
CN(C)C(CNC(=O)c1cccc(S(=O)(=O)N(C)C)c1)c1ccccc1 (stereo not drawn)
CCCc1c(O)nc(SCCN(CC)CC)[nH]c1=O
CCC(=O)N1CCc2cc(Br)cc(S(=O)(=O)NCCCN(CC)Cc3ccccc3)c21
Cc1ccc(Cn2c(SCCN3CCCCC3)nc3c2c(=O)n(C)c(=O)n3C)cc1
O=C(O)C1C2C=CC(C2)C1C(=O)N1CCN(C/C=C/c2ccccc2)CC1 (stereo not drawn)
COc1ccc(C)c(NC(=O)NCCc2cnc[nH]2)c1
OCCC1CN(Cc2ccccc2-c2ccco2)CCN1Cc1ccccc1 (stereo not drawn)
COc1ccc(CCN(C)C(=O)C2CCCN(C3CCN(Cc4ccccc4)CC3)C2)cc1OC (stereo not drawn)
CCOc1ccc(S(=O)(=O)Nc2cccc(C(=O)NCC(c3ccccc3)N(C)C)c2)cc1 (stereo not drawn)
Cc1cc(C)cc(NC(=S)N2CCN(c3ncc(C(F)(F)F)cc3Cl)CC2)c1
COc1ccc(C(CNC(=O)c2cccc(Br)c2)N2CCCC2)cc1 (stereo not drawn)
CC(C)n1cnc2c(N(C)c3ccccc3)nc(N(CCN(C)C)Cc3ccccc3)nc21
Cc1cccn2c(CNCCc3ccccn3)c(C(=O)N3CCOCC3)nc12
Cc1ccc(C)c(-n2cc(CNCCCn3cccn3)c(-c3ccccc3)n2)c1
Cc1csc2c(N3CCN(C(=O)Nc4ccc(OC(F)(F)F)cc4)CC3)ncnc12
CN(CCc1ccccn1)C(=S)Nc1cccc(S(=O)(=O)N(C)C)c1
Cc1ccc(NC(=S)NC2CC3CCC(C2)N3Cc2ccco2)c(C)c1 (stereo not drawn)
COc1cc2c(cc1OC)C(C)N(C(=O)C(NC(=O)c1ccccc1)C(C)C)CC2 (stereo not drawn)
O=C(NC1CC1)C1=C[C@H](c2csc3ccccc23)C[C@H](OCc2ccc(CO)cc2)O1
Clc1ccc2nc(N3CCNCC3)nc(-c3ccccc3)c2c1
COc1ccc(C(CNC(=O)/C=C/c2c(Cl)nc3ccccn23)N(C)C)cc1 (stereo not drawn)
CC(=O)n1cc([C@H]2C=C(C(=O)NCc3ccccc3)O[C@@H](OCc3ccc(CO)cc3)C2)c2ccccc21
CCCn1ncc(CN2CCC(n3nccc3NC(=O)CCc3ccccc3)CC2)c1C
CC(=O)NC(CC(=O)NCC(c1ccco1)N(C)C)c1ccccc1 (stereo not drawn)
COc1ccc(C(=O)NNC(=S)NC(=O)c2cccs2)cc1
COCCn1nnnc1C(c1cc2ccc(OC)cc2[nH]c1=O)N1CCN(C2CCCCC2)CC1 (stereo not drawn)
O=C(c1sc2ccccc2c1Cl)N(Cc1ccccc1)C1CCS(=O)(=O)C1 (stereo not drawn)
O=c1c(Cc2ccc(F)cc2)c(O)ccn1CCc1cnc[nH]1

Target: Short transient receptor potential channel 6 (Mus musculus) (UniProt Q61143)
Test: activation of mouse TRPC6 channel, confirmation, selectivity assay for TRPC4 activator project, cell-based, HEK293, membrane potential dye, duplicate (AID 434950);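 for activation: 0% = buffer only wells and 100% = acetylcholine maximal-effect wells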
Details: HEK293 TRPC6, membrane potential fluorescence, at 10 µM; stronger effect = higher value

outcome, inactive:
NC1=NC2(CCN(Cc3ccccc3)CC2)n2c(nc3ccccc32)N1
CCc1ccc(C(=O)c2cnc3ccc(OC)cc3c2N2CCN(CC)CC2)cc1
S=C(NCCc1cnc[nH]1)NC1CCCC1
Cc1ccc(OCC(=O)N(C)CCc2ccccn2)cc1
NC(=O)C1CCCN(CCc2ccccc2)C1 (stereo not drawn)
COc1ccc(CNCc2cn(-c3cccc(F)c3)nc2-c2ccc(C)o2)cc1
CCCc1c(O)nc(SCCN(CC)CC)[nH]c1=O
CCC(=O)N1CCc2cc(Br)cc(S(=O)(=O)NCCCN(CC)Cc3ccccc3)c21
Cc1ccc(Cn2c(SCCN3CCCCC3)nc3c2c(=O)n(C)c(=O)n3C)cc1
Cc1csc2c(N3CCN(C(=O)Nc4ccc(OC(F)(F)F)cc4)CC3)ncnc12
CN(CCc1ccccn1)C(=S)Nc1cccc(S(=O)(=O)N(C)C)c1
Cc1ccc(NC(=S)NC2CC3CCC(C2)N3Cc2ccco2)c(C)c1 (stereo not drawn)
Clc1ccc2nc(N3CCNCC3)nc(-c3ccccc3)c2c1
CC(=O)n1cc([C@H]2C=C(C(=O)NCc3ccccc3)O[C@@H](OCc3ccc(CO)cc3)C2)c2ccccc21
CC(=O)NC(CC(=O)NCC(c1ccco1)N(C)C)c1ccccc1 (stereo not drawn)
O=c1c(Cc2ccc(F)cc2)c(O)ccn1CCc1cnc[nH]1

activation, active:
COc1ccc(CN2CCC(N(CCc3ccccc3)Cc3ccccc3)CC2)c(OC)c1 44%
O=C(NCc1ccccc1)C1=C[C@H](c2ccccc2)C[C@H](OCc2ccc(CO)cc2)O1 27%
CC(C)(C)C(=O)/C=c1\s/c(=C\c2ccc(-c3ccc([N+](=O)[O-])cc3)o2)c(=O)n1CC(=O)NC(N)=O 534%
Cc1cc2nc3s/c(=C/c4ccc(-c5ccccc5C(=O)O)o4)c(=O)n3c2cc1C 675%
CN(C)C(CNc1ccc(C(F)(F)F)cn1)c1ccccc1 (stereo not drawn) 32%
CN(C)C(CNC(=O)c1cccc(S(=O)(=O)N(C)C)c1)c1ccccc1 (stereo not drawn) 39.5%
O=C(O)C1C2C=CC(C2)C1C(=O)N1CCN(C/C=C/c2ccccc2)CC1 (stereo not drawn) 26%
COc1ccc(C)c(NC(=O)NCCc2cnc[nH]2)c1 33%
OCCC1CN(Cc2ccccc2-c2ccco2)CCN1Cc1ccccc1 (stereo not drawn) 63.5%
COc1ccc(CCN(C)C(=O)C2CCCN(C3CCN(Cc4ccccc4)CC3)C2)cc1OC (stereo not drawn) 50%
CCOc1ccc(S(=O)(=O)Nc2cccc(C(=O)NCC(c3ccccc3)N(C)C)c2)cc1 (stereo not drawn) 43%
Cc1cc(C)cc(NC(=S)N2CCN(c3ncc(C(F)(F)F)cc3Cl)CC2)c1 25%
COc1ccc(C(CNC(=O)c2cccc(Br)c2)N2CCCC2)cc1 (stereo not drawn) 61.5%
CC(C)n1cnc2c(N(C)c3ccccc3)nc(N(CCN(C)C)Cc3ccccc3)nc21 31%
Cc1cccn2c(CNCCc3ccccn3)c(C(=O)N3CCOCC3)nc12 46.5%
Cc1ccc(C)c(-n2cc(CNCCCn3cccn3)c(-c3ccccc3)n2)c1 48.5%
COc1cc2c(cc1OC)C(C)N(C(=O)C(NC(=O)c1ccccc1)C(C)C)CC2 (stereo not drawn) 31%
O=C(NC1CC1)C1=C[C@H](c2csc3ccccc23)C[C@H](OCc2ccc(CO)cc2)O1 35.5%
COc1ccc(C(CNC(=O)/C=C/c2c(Cl)nc3ccccn23)N(C)C)cc1 (stereo not drawn) 41%
CCCn1ncc(CN2CCC(n3nccc3NC(=O)CCc3ccccc3)CC2)c1C 36.5%
COc1ccc(C(=O)NNC(=S)NC(=O)c2cccs2)cc1 41.5%
COCCn1nnnc1C(c1cc2ccc(OC)cc2[nH]c1=O)N1CCN(C2CCCCC2)CC1 (stereo not drawn) 37.5%
O=C(c1sc2ccccc2c1Cl)N(Cc1ccccc1)C1CCS(=O)(=O)C1 (stereo not drawn) 36%
